Laboratory results: ChEMBL document CHEMBL1122147, “N,N'-Dialkyl-1,2-bis(hydroxyphenyl)ethylenediamines and N,N-dialkyl-4,5-bis(4-hydroxyphenyl)imidazolidines: syntheses and evaluation of their mammary tumor inhibiting activity” (1982)
Values belong to the compound of their own block, whether it stands above or below them. The source made the active and inactive calls. The calls are words filed in the database; no cut-off is given here.

What was measured:
Rattus norvegicus [1] = test: Inhibition of the DMBA-induced mammary carcinoma in 11 rats at 25 mg/kg dose; not significant; assay type: functional
Summary of the method: (§1)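 Established DMBA-induced mammary carcinoma, Sprague-Dawley rats; compound in arachis oil sc three times weekly (Mon, Wed, Fri). Starting tumor area above 140 mm² per animal; percent increase of tumor area after 28 days of therapy, mean values; significance by Wilcoxon-Mann-Whitney U test.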

[2] = biological target: T1, Estrogen receptor (Mus musculus) (UniProt O08537+P19785); test: Binding affinity for murine Estrogen receptor; assay type: protein assay
[3] = biological target: T1, Estrogen receptor (Mus musculus); test: In vitro inhibition of murine Estrogen receptor; assay type: protein assay; design: concentration or dose not given beside the values; conditions: concentration not given here
[4] = biological target: T1, Estrogen receptor (Mus musculus); test: (§2) Binding affinity for murine Estrogen receptor; No affinity; assay type: protein assay
[5] = biological target: T1, Estrogen receptor (Mus musculus); test: as §2; assay type: protein assay; remark: listed apart in the source
MCF7 [6] = test: Incorporation of [3H]thymidine into estrogen-responsive MCF-7 human breast tumor cells at 10e-8 M with hexestrol; assay type: functional
Summary of the method: (§3)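 MCF-7 cells plated in medium with 10% FCS, switched next day to 5% dextran-charcoal-stripped calf serum, medium renewed every 72 h. At ~60% confluence compounds added in ethanol (0.1% final), 60 h incubation; 1 μCi [3H]thymidine per well for last 2 h. Acid (10% Cl3AcOH)-precipitable counts from sonicate, dpm/dish, mean of six dishes ± SD.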

MCF7 [7] = test: Incorporation of [3H]thymidine into estrogen-responsive MCF-7 human breast tumor cells at 10e-8 M concentration with hexestrol; dpm/dish; assay type: functional; summary of the method: as §3
Rattus norvegicus [8] = species on record: Rattus norvegicus; test: Dehydrogenase activity in proliferating DMBA-induced mammary tumor in rats; assay type: functional
Summary of the method: (§4)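 DMBA-induced rat mammary tumors, growing versus regressing, assayed for glucose-6-phosphate plus 6-phosphogluconate dehydrogenase and p-nitrophenylphosphatase activities (μM/mL); mean ± SD, growing vs regressing compared by Student's t test.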

Rattus norvegicus [9] = species on record: Rattus norvegicus; test: p-Nitrophenylphosphatase activity in proliferating DMBA-induced mammary tumor in rats; assay type: functional; summary of the method: as §4
Rattus norvegicus [10] = test: Inhibition of the DMBA-induced mammary carcinoma in 10 rats at 20 mg/kg dose; assay type: functional; summary of the method: as §1
Rattus norvegicus [11] = species on record: Rattus norvegicus; test: Dehydrogenase activity in regressing DMBA-induced mammary tumor in rats; assay type: functional; summary of the method: as §4
Rattus norvegicus [12] = species on record: Rattus norvegicus; test: p-Nitrophenylphosphatase activity in regressing DMBA-induced mammary tumor in rats; not significant; assay type: functional; summary of the method: as §4
Rattus norvegicus [13] = test: Inhibition of the DMBA-induced mammary carcinoma in 8 rats at 15 mg/kg dose; not significant; assay type: functional; summary of the method: as §1
MCF7 [14] = test: Incorporation of [3H]thymidine into estrogen-responsive MCF-7 human breast tumor cells at 10e-5 M; assay type: functional; summary of the method: as §3
MCF7 [15] = test: Incorporation of [3H]thymidine into estrogen-responsive MCF-7 human breast tumor cells at 10e-5 M; dpm/dish; assay type: functional; summary of the method: as §3
MCF7 [16] = test: Incorporation of [3H]thymidine into estrogen-responsive MCF-7 human breast tumor cells at 10e-8 M with hexestrol; dpm/dish; assay type: functional; summary of the method: as §3

T1 sequence (O08537 whole entry, looked up): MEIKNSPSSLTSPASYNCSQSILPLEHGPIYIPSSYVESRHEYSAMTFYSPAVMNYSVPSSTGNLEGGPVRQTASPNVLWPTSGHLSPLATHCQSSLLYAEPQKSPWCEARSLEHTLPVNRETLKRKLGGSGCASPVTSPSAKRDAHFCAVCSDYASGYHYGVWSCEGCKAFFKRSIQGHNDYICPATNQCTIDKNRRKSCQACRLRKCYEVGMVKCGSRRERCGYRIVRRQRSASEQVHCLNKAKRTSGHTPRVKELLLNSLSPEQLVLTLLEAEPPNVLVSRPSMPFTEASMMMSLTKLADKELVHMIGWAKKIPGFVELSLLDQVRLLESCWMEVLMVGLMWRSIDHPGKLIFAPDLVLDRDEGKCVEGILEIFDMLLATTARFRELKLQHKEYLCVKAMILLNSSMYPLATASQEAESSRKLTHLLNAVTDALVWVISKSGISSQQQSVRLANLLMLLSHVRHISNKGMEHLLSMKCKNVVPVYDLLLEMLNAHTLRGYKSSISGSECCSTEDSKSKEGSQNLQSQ
T1 sequence (P19785 whole entry, looked up): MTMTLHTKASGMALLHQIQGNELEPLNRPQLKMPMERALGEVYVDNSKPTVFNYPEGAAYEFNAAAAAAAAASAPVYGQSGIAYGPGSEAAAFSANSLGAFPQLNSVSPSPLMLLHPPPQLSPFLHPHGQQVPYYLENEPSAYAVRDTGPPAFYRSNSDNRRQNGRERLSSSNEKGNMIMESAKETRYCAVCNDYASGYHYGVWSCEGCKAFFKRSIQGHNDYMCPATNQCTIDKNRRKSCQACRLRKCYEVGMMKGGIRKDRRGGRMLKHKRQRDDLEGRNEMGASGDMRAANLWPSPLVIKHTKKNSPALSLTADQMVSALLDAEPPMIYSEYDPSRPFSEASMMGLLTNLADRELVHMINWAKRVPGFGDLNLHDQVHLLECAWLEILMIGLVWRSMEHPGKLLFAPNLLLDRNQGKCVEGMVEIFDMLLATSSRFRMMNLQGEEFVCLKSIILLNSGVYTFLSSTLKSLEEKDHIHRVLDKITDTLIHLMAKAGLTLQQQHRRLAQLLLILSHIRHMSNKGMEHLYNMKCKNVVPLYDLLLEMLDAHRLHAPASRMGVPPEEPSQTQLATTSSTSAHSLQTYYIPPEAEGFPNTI

SMILES: CCCCN1C(c2ccc(O)cc2)C(c2ccc(O)cc2)N(CCCC)C1c1ccccc1 (racemic)
- inhibition [3]: 39%

SMILES: CC/C(=C(\c1ccccc1)c1ccc(OCCN(C)C)cc1)c1ccccc1 [TAMOXIFEN]
- Activity (MCF7 [6]): 82%
- Activity (MCF7 [7]): 11225

SMILES: CCNC(c1ccc(O)cc1)C(NCC)c1ccc(O)cc1 (stereo not given)
- Ka [2]: < 10000 M⁻¹

SMILES: CCCCNC(c1ccc(O)cc1)C(NCCCC)c1ccc(O)cc1.Cl.Cl (single isomer, unassigned; (+))
- Activity (Rattus norvegicus [8]): 191.7 uM ml-1
- Activity (Rattus norvegicus [9]): 39.4 uM ml-1
- Increase (Rattus norvegicus [10]): 112%
- Activity (Rattus norvegicus [11]): 101.8 uM ml-1
- Activity (Rattus norvegicus [12]): 48.4 uM ml-1

SMILES: CCNC(c1ccc(OC)cc1)C(NCC)c1ccc(OC)cc1 (stereo not given)
- Ka [4]: inactive

SMILES: CC(C)NC(c1ccc(O)cc1)C(NC(C)C)c1ccc(O)cc1 (stereo not given)
- Ka [2]: 140000 M⁻¹

SMILES: CC[C@H](c1ccc(O)cc1)[C@@H](CC)c1ccc(O)cc1 [HEXESTROL]
- Activity (MCF7 [6]): 120%
- Activity (MCF7 [7]): 16485

SMILES: CCCCN1CN(CCCC)C(c2ccc(O)cc2)C1c1ccc(O)cc1 (racemic) [listing 1 of 2 here]
- Increase (Rattus norvegicus [13]): 105%

SMILES: COc1ccc(C(NC(C)C)C(NC(C)C)c2ccc(OC)cc2)cc1 (stereo not given)
- Ka [4]: inactive

SMILES: CNC(c1ccc(O)cc1)C(NC)c1ccc(O)cc1 (stereo not given)
- Ka [5]: inactive

SMILES: CCCCN1C(=S)N(CCCC)C(c2ccc(O)cc2)C1c1ccc(O)cc1 (racemic)
- inhibition [3]: 75%

SMILES: CCCCNC(c1ccc(O)cc1)C(NCCCC)c1ccc(O)cc1.Cl.Cl (single isomer, unassigned; (-))
- Activity (Rattus norvegicus [8]): 183.3 uM ml-1
- Activity (Rattus norvegicus [9]): 42.8 uM ml-1
- Increase (Rattus norvegicus [10]): 115%
- Activity (Rattus norvegicus [11]): 121.3 uM ml-1
- Activity (Rattus norvegicus [12]): 44.9 uM ml-1

SMILES: CCCCN1C(c2ccc(O)cc2)C(c2ccc(O)cc2)N(CCCC)C1c1ccc(O)cc1 (racemic)
- inhibition [3]: 48%

SMILES: CCCN1CN(CCC)C(c2ccc(O)cc2)C1c1ccc(O)cc1 (racemic)
- inhibition [3]: 66%

SMILES: CCCCNC(c1ccc(O)cc1)C(NCCCC)c1ccc(O)cc1.Cl.Cl (racemic)
- Activity (MCF7 [14]): 79%
- Activity (MCF7 [6]): 101%
- Activity (MCF7 [15]): 10833
- Activity (MCF7 [16]): 13942

SMILES: CCCCN1CN(CCCC)C(c2ccc(O)cc2)C1c1ccc(O)cc1 (single isomer, unassigned; (+))
- inhibition [3]: 3%

SMILES: CNC(c1ccc(OC)cc1)C(NC)c1ccc(OC)cc1 (stereo not given)
- Ka [5]: inactive

SMILES: CCCCNC(c1ccc(O)cc1)C(NCCCC)c1ccc(O)cc1.Cl.Cl (stereo not given)
- Increase (Rattus norvegicus [13]): 475%

Further lines, with some results ahead:

- Ka [2]: 320000 M⁻¹
SMILES: CCCCCCNC(c1ccc(O)cc1)C(NCCCCCC)c1ccc(O)cc1.Cl.Cl (stereo not given)
- Increase (Rattus norvegicus [1]): 132%

- Ka [4]: inactive
SMILES: CCCCNC(c1cccc(OC)c1)C(NCCCC)c1cccc(OC)c1 (stereo not given)

- Ka [5]: 2.1e+07 M⁻¹
SMILES: CCCCNC(c1ccc(O)cc1)C(NCCCC)c1ccc(O)cc1 (single isomer, unassigned; (+))

- Ka [4]: inactive
SMILES: CCCNC(c1ccc(OC)cc1)C(NCCC)c1ccc(OC)cc1 (stereo not given)

- Ka [2]: 1.1e+06 M⁻¹
SMILES: CCCNC(c1ccc(O)cc1)C(NCCC)c1ccc(O)cc1 (stereo not given)

- Ka [5]: 700000 M⁻¹
SMILES: CCCCNC(c1ccc(O)cc1)C(NCCCC)c1ccc(O)cc1 (single isomer, unassigned; (-))

- Ka [5]: inactive
SMILES: CCCCCNC(c1ccc(OC)cc1)C(NCCCCC)c1ccc(OC)cc1 (stereo not given)

- Ka [2]: 2.2e+06 M⁻¹
SMILES: CCCCCNC(c1ccc(O)cc1)C(NCCCCC)c1ccc(O)cc1 (stereo not given)

- Ka [4]: inactive
SMILES: CCCCCCNC(c1ccc(OC)cc1)C(NCCCCCC)c1ccc(OC)cc1 (stereo not given)

- Ka [2]: 3.6e+06 M⁻¹
SMILES: CCCCNC(c1ccc(O)cc1)C(NCCCC)c1ccc(O)cc1 (racemic)

- inhibition [3]: 0%
SMILES: CCCCN1CN(CCCC)C(c2ccc(O)cc2)C1c1ccc(O)cc1 (stereo in doubt; 7d)

- Ka [5]: inactive
SMILES: CCCCNC(c1ccccc1OC)C(NCCCC)c1ccccc1OC (stereo not given)

- Ka [2]: < 10000 M⁻¹
SMILES: CCCCNC(c1cccc(O)c1)C(NCCCC)c1cccc(O)c1 (stereo not given)

- inhibition [3]: 70%
SMILES: CCCCN1CN(CCCC)C(c2ccc(O)cc2)C1c1ccc(O)cc1 (racemic) [listing 2 of 2 here]

- inhibition [3]: 75%
SMILES: CCCCN1CN(CCCC)C(c2ccc(O)cc2)C1c1ccc(O)cc1 (stereo in doubt; 7c)

- Ka [4]: inactive
- Ka [5]: inactive
SMILES: CCCCNC(c1ccc(OC)cc1)C(NCCCC)c1ccc(OC)cc1 (stereo not given)

- Ka [2]: inactive
SMILES: CCCCNC(c1ccccc1O)C(NCCCC)c1ccccc1O (stereo not given)
